How the values were obtained:
Assay type in all cases: functional
KB = assay: Cytotoxicity against human KB cells by MTT assay; settings: read-out: ED50 (the source's name)
Outline: (§1)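 Cells obtained from ATCC. Cytotoxicity read by MTT [3-(4,5-dimethylthiazol-2-yl)-2,5-diphenyltetrazolium bromide] colorimetric method.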

HeLa = assay: Cytotoxicity against human HeLa cells by MTT assay; settings: read-out: ED50 (the source's name); outline: as §1
[1] = Cytotoxicity against human Hepa 59T/VGH cells by MTT assay; settings: read-out: ED50 (the source's name)
[2] = tested on: Radical scavenging activity; assay: Antioxidant activity assessed as DPPH radical scavenging activity at 100 uM
Outline: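 Test compound in 100 mM Tris-HCl (pH 7.4) added to 500 μM DPPH in ethanol (concentration of the added solution), shaken, then left 20 min at room temperature in the dark. Absorbance read at 517 nm by UV-vis spectrophotometer; a table footnote cites a DPPH-HPLC method. Values are mean ± SD of 8 samples.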

COc1c2c(cc3c1-c1c(cc4c(c1OC)OCO4)[C@H](O)[C@@H](C)[C@@H](C)C3)OCO2
EC50 (KB): ≥ 5 µg/mL | EC50 (HeLa): ≥ 5 µg/mL | EC50 [1]: ≥ 5 µg/mL

O=C1O[C@H]([C@@H](O)CO)C(O)=C1O
Activity [2]: 12.5%

COc1cc2c(c(O)c1OC)-c1c(cc3c(c1OC)OCO3)[C@H](OC(=O)/C=C/c1ccccc1)[C@H](C)[C@H](C)C2 [1-DEMETHYLKADSUPHILIN A]
EC50 (KB): ≥ 5 µg/mL | EC50 (HeLa): ≥ 5 µg/mL | EC50 [1]: ≥ 5 µg/mL

C/C=C(/C)C(=O)O[C@H]1c2cc3c(c(OC)c2-c2c(cc(OC)c(OC)c2O)C[C@@H](C)[C@H]1C)OCO3 [ANGELOYLBINANKADSURIN A]
EC50 (KB): ≥ 5 µg/mL | EC50 (HeLa): ≥ 5 µg/mL | Activity [2]: 2.3% | EC50 [1]: ≥ 5 µg/mL

COC1=C(OC)C(=O)[C@]23C(=C1)C[C@@H](C)[C@@]2(C)[C@@H](O)c1cc2c(cc13)OCO2 [KADSULIGNAN K]
EC50 (KB): ≥ 5 µg/mL | EC50 (HeLa): ≥ 5 µg/mL | Activity [2]: 4.6% | EC50 [1]: ≥ 5 µg/mL

COc1cc2c(c(OC)c1OC)-c1c(cc3c(c1OC)OCO3)[C@H](OC(=O)/C=C/c1ccccc1)[C@H](C)[C@H](C)C2 [KADSUPHILINS A]
EC50 (KB): ≥ 5 µg/mL | EC50 (HeLa): ≥ 5 µg/mL | Activity [2]: 1.5% | EC50 [1]: ≥ 5 µg/mL

COc1c(O)cc2c(c1OC)-c1c(cc3c(c1OC)OCO3)C[C@H](C)[C@H](C)[C@@H]2O [KADSUPHILINS B]
EC50 (KB): ≥ 5 µg/mL | EC50 (HeLa): ≥ 5 µg/mL | EC50 [1]: ≥ 5 µg/mL

C/C=C(/C)C(=O)O[C@H]1c2cc3c(c(OC)c2-c2c(cc(OC)c(OC)c2O)[C@H](OC(=O)/C(C)=C\C)[C@](C)(O)[C@H]1C)OCO3 [SCHIZANRIN J]
EC50 (KB): ≥ 5 µg/mL | EC50 (HeLa): ≥ 5 µg/mL | Activity [2]: 1.9% | EC50 [1]: ≥ 5 µg/mL

— ChEMBL document CHEMBL1157974, “C18 dibenzocyclooctadiene lignans from Kadsura philippinensis” (2006)
